Ecoli rRNA inh – inhibitors of bacterial rRNA selective over humanized ribosomes. GFP signal change (wild-type ribosome), % (test concentration not listed). 350,000 tested, 1.6% active. AID 720706. E. coli WT GFP vs humanized-ribosome RFP mutants, fluorescence, 24 h; hits give low values; DMSO median 0, no signal -100;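 active means significant combined selectivity score with lowered wild-type GFP, culture density cut under 30%, mutant RFP and density less affected; inactive means any of these conditions unmet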
RAD52 inh – inhibitors of human RAD52 DNA annealing; P43351; recombinant RAD52 DNA annealing, FRET fluorescence; inhibition, % at 18.7 µM; 360,000 tested, 0.46% active;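 active means every replicate showing at least 50% inhibition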
Cneo AK release – Cryptococcus neoformans lysis via adenylate kinase release; C. neoformans lysis, adenylate kinase release luminescence, 4 h; normalised: neutral wells 0, clomiphene wells 100; lysis activity, % at 15 µM; 360,000 tested, 0.2% active; AID 651654;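 active means mean lysis activity across replicates of at least 80%, whatever share of replicates individually reach that level; inactive means mean lysis activity below 80%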
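Assay system: log-phase C. neoformans yeast / Quantity: yeast cell density of 5 × 10^6 cells/mL / Medium: fresh YPD growth medium / Compound: single dose / Timing: static 4 h at 37 °C with compound, 1 h detection / Measured by: adenylate kinase release luminescence / Read-out: lysis from increased AK signal / Benchmarks: Clomiphene as positive lysis control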
PglD DTNB – inhibitors of Campylobacter jejuni PglD acetyltransferase; purified PglD enzyme, DTNB colorimetric CoA detection; AID 602405; inhibition, % at 12.5 µM; 360,000 tested, 0.098% active; in the data active means inhibition above about 16%, passing the limit was not always enough
RAD54 branch – RAD54 (human) branch migration inhibition; 360,000 tested, 0.14% active; Q92698; inhibition, % at 10.4 µM; AID 602329; RAD54 Holliday junction branch migration, FAM/BHQ fluorescence;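 active means mean normalized replicate activity at least 40 and at least half of replicates scoring 40 or more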;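 further: 0% = median of neutral control wells and 100% = median of positive control wells; inhibitors cause a drop in the FAM fluorescence signal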
Target sequence (Q92698 whole entry, looked up): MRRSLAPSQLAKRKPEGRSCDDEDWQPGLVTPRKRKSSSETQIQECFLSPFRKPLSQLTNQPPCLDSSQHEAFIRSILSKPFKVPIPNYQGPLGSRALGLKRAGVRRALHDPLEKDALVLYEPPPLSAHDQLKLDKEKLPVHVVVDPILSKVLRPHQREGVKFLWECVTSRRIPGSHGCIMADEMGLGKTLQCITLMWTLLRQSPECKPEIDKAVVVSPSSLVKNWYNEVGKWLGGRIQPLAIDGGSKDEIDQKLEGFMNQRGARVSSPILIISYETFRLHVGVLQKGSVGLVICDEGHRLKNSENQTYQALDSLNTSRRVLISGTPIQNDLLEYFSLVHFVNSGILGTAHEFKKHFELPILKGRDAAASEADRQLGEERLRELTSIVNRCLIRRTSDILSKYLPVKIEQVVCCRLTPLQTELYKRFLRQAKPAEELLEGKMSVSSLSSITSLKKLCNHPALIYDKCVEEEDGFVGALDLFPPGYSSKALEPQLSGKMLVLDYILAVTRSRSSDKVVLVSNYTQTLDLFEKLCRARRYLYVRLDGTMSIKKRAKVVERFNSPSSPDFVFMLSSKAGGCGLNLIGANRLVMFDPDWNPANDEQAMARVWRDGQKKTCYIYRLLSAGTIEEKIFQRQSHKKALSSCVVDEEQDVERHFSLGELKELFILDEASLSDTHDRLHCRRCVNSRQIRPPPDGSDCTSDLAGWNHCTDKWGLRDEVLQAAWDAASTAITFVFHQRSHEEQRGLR
An asterisk follows results filed as active; · = not tested or not shown. Sampled rows, rich in hits. Any-hit rate of the full collection: about 1.9%.

SMILES | Ecoli rRNA inh | RAD52 inh | Cneo AK release | PglD DTNB | RAD54 branch
O=C(NC(=S)Nc1ccc(Br)cc1)C1CCC1 | -8 | 2 | 146* | 4 | -5
COc1ccc(CN(C)C[C@H]2Oc3ccc(NC(=O)Nc4ccc(F)cc4)cc3CC(=O)N([C@@H](C)CO)C[C@@H]2C)cc1 | -54 | -4 | 102* | 5 | 4
C[C@H](CO)N1C[C@H](C)[C@@H](CN(C)Cc2ccncc2)Oc2c(NC(=O)Cn3cnnn3)cccc2C1=O | -1 | · | · | · | ·
CCOC(=O)CN1C(=O)S/C(=C\c2ccc(-c3cccc(C(=O)O)c3C)o2)C1=O | -8 | -35 | 5 | -9 | 0
Oc1ccc(C(=S)N2CCN(Cc3ccccc3)CC2)cc1 | -7 | -37 | 0 | 6 | -4
O=C(C[C@@H]1CC[C@H]2[C@@H](COC[C@@H](O)CN2C(=O)Nc2cc(Cl)cc(Cl)c2)O1)N1CCOCC1 | -50 | -6 | 0 | 3 | -6
CC(C)NC(=O)N(C)C[C@@H]1OCCCC[C@@H](C)Oc2ccc(NC(=O)c3ccccc3)cc2C(=O)N([C@H](C)CO)C[C@@H]1C | -2 | -4 | 111* | 2 | -2
C/C(=N\NC(=O)CSc1nc2ccccc2s1)c1cccnc1 | -21* | -5 | · | · | ·
O=C(CNc1ccc2ccccc2c1)N/N=C/C=C/c1cccc([N+](=O)[O-])c1 | -15* | -3 | · | · | ·
C[C@H]1CCCCO[C@@H](CN(C)S(=O)(=O)c2cccs2)[C@@H](C)CN([C@@H](C)CO)C(=O)c2cc(NS(=O)(=O)c3cn(C)cn3)ccc2O1 | -6 | 109* | 4 | 5 | -1
COC(=O)Nc1ccc(SCC(=O)c2ccccc2)cc1 | -25* | -13 | · | · | ·
O=C(COC(=O)c1ccc(O)cc1)Nc1ccc(OC(F)F)cc1 | 10 | 1 | 2 | 0 | 7
CC(C)(C)NC(=O)CSCc1c(Cl)cccc1Cl | -31* | -2 | · | · | ·
Cn1c(CSc2nc3ccc(Br)cc3[nH]2)nc2ccccc21 | -22* | -30 | 0 | 0 | 6
COCCNC(=O)C[C@@H]1CC[C@H]2[C@@H](COC[C@H](O)CN2Cc2cccc(-c3ccncc3)c2)O1 | 3 | 7 | 109* | 4 | -11
CN1N=C(C(=O)N2CCc3c([nH]c4ccccc34)C2c2ccccc2Cl)CCC1=O (stereo not given) | · | -10 | · | · | ·
CCCNC(=O)Nc1ccc2c(c1)C(=O)N(C)C[C@H](OC)[C@@H](C)CN(C(=O)CC)[C@@H](C)CO2 | 4 | · | 99* | 2 | 8
Cc1cc(C)c2c(N)c3ccccc3nc2n1 | · | · | 1 | 0 | 100*
C[C@@H]1CN([C@H](C)CO)C(=O)c2cc(NC(=O)C3CCCCC3)ccc2O[C@H]1CN(C)C(=O)Nc1ccc(F)cc1 | -3 | 12 | 3 | -2 | 0
Cc1noc(C)c1NC(=O)N(C)C[C@@H]1Oc2ccc(NS(=O)(=O)c3cn(C)cn3)cc2CC(=O)N([C@H](C)CO)C[C@H]1C | 2 | 27 | 103* | 3 | -2
CC(C)(C)OC(=O)NCCC(=O)N/N=C/c1cccc2cccnc12 | -16* | -3 | 0 | 5 | -6
COCCCNC(=O)c1cc2c(=O)n(C)c3ccccc3c2n1C | -6 | -21 | 0 | 2 | 14
CC(=O)N(C)C[C@@H]1Oc2ccc(N(C)C)cc2CC(=O)N(C)C[C@H]1C | 0 | · | · | · | ·
C=C(C)Cn1c2ccc(NC(=S)NCc3ccccc3F)cc2c(=O)n1C | -23* | -13 | 0 | 5 | 1
C[C@@H]1CN([C@@H](C)CO)C(=O)c2cc(NC(=O)Nc3ccc(C(F)(F)F)cc3)ccc2O[C@@H](C)CCCCO[C@H]1CN(C)S(=O)(=O)c1ccc(Cl)cc1 | 6 | · | 17 | 1 | -8
SMILES | Ecoli rRNA inh | RAD52 inh | Cneo AK release | PglD DTNB | RAD54 branch
C[C@@H]1CN([C@@H](C)CO)C(=O)c2cc(NC(=O)CCN3CCOCC3)ccc2O[C@@H]1CN(C)Cc1ccc(C(=O)O)cc1 | 2 | 1 | 95* | -1 | 9
CC(=O)Nc1cn(-c2ccccc2)nc1-c1ccccc1 | 2 | -7 | · | · | ·
CO[C@H]1CN(C)C(=O)c2cc(NC(=O)Nc3cc(Cl)cc(Cl)c3)ccc2OC[C@@H](C)NC[C@@H]1C | -7 | 59* | · | · | ·
CC1(C(=O)NS(=O)(=O)c2cccc(F)c2)CCN1C(=O)C1(c2ccc(Cl)cc2)CCC1 (stereo not given) | -16* | -14 | -1 | 0 | 5
CC(=O)c1sc(NC(=O)c2cc(-c3ccccc3)nn2-c2ccccc2)nc1C | 17 | -13 | 81* | -7 | 3
COc1ccc(/C=C2\CCc3ccccc3C2=O)cc1CN1CCOCC1 | -30* | -10 | -2 | 0 | -1
COc1ccc(-c2ccc3c(c2)[C@@H]2[C@@H](CCN2S(=O)(=O)c2ccc(F)cc2)[C@@H](CO)N3C)cc1 | -1 | 90* | · | · | ·
CCOc1ccccc1NS(=O)(=O)c1ccc(Br)s1 | -21* | 0 | -1 | 5 | -3
O=C(c1cccnc1)N1C[C@H]2[C@@H](c3ccccc31)[C@@H](CO)N2C(=O)Nc1ccc(F)cc1 | 3 | 5 | 118* | 4 | -6
CCOC(=O)c1cc(C)n(-c2ccc(OC)c(OC)c2)c1C | · | · | 0 | -2 | -11
COc1ccc2c3c([nH]c2c1)[C@H](CO)N(C(=O)NC(C)C)CC31CCN(C(=O)NC(C)C)CC1 | 2 | 3 | · | · | ·
CCCC(=O)N1CC2(CN(C(=O)NC(C)C)C2)c2c(n(C)c3cc(OC)ccc23)[C@@H]1CO | -1 | -4 | · | · | ·
O=C1CSC(c2ccncc2)N1Cc1ccccc1 (stereo not given) | 5 | 3 | · | · | ·
O=C(NCCc1ccccc1)[C@H]1[C@H](CO)[C@H]2Cn3c(cccc3=O)[C@@H]1N2C(=O)C1CCC1 | 4 | 23 | 105* | 4 | 2
CO[C@H]1CN(C)C(=O)c2cc(NC(=O)c3ccc(F)cc3)ccc2OC[C@@H](C)N(C(=O)CC2CC2)C[C@H]1C | 1 | · | · | · | ·
O=C(N[C@@H]1CC[C@H](CCNS(=O)(=O)c2ccc(Cl)cc2)O[C@H]1CO)c1cccnc1 | 2 | -10 | -5 | 1 | -5
COc1cccc(C(=O)Nc2nc3ccccc3s2)c1 | -30* | -10 | -16 | 19 | 0
CO[C@@H]1CN(C)C(=O)c2ccc(NC(=O)c3cnccn3)cc2OC[C@H](C)N(C(C)=O)C[C@@H]1C | 2 | · | · | · | ·
O=C(NN1C(=O)/C(=C/c2ccc(O)c([N+](=O)[O-])c2)SC1=S)c1ccccc1Cl | -22* | -90 | · | · | ·
C[C@H](CO)N1C[C@H](C)[C@H](CN(C)Cc2ccccc2)Oc2c(NS(=O)(=O)c3cn(C)cn3)cccc2C1=O | 6 | -1 | -6 | -1 | -1
O=C(NCCc1c[nH]c2ccccc12)C(=O)NCC1OCCCN1S(=O)(=O)c1ccc(F)cc1 (stereo not given) | -18* | -12 | · | · | ·
S=C1SCN(Cc2cccnc2)CN1Cc1ccccc1 | -29* | -11 | 1 | 0 | 0
C=CCn1c(SCC(=O)Nc2ccc(F)cc2)nc2cc(C(=O)O)ccc2c1=O | -3 | -16 | · | · | ·
COc1ccc(CC(=O)OC(C)C(=O)c2ccc(C)cc2)cc1 (stereo not given) | -30* | -7 | 0 | -1 | 13

Screens as filed in PubChem.
